According to ChEMBL document CHEMBL4152264, “Design, synthesis, antiproliferative activity and docking studies of quinazoline derivatives bearing 2,3-dihydro-indole or 1,2,3,4-tetrahydroquinoline as potential EGFR inhibitors” (Eur J Med Chem, 2018):

Tests used:
PC-3 = experiment: Antiproliferative activity against human PC3 cells after 72 hrs by MTT assay; type: functional, cell-based; conditions: PC-3, 72 h
How it was run: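 Cells grown in MEM with 10% FBS. About 4×10³ cells per well seeded and incubated 24 h at 37 °C, 5% CO₂. Compounds added at indicated final concentrations for 72 h. MTT at 5 µg/mL final for 4 h at 37 °C. Formazan dissolved in DMSO, absorbance read at 492 nm with 630 nm reference. Tested three times; IC50 is the mean of two determinations.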

MCF7 = experiment: Antiproliferative activity against human MCF7 cells after 72 hrs by MTT assay; type: functional, cell-based; conditions: MCF7, 72 h
A549 [1] = experiment: Antiproliferative activity against human A549 cells after 72 hrs by MTT assay; type: functional, cell-based; conditions: A549, 72 h
[2] = Solubility of the compound in water; type: physicochemical; conditions: buffer
[3] = molecular target: Epidermal growth factor receptor (Homo sapiens, UniProt P00533); experiment: Inhibition of wild type EGFR (unknown origin) using FAM-labeled peptide substrate after 10 mins by mobility shift assay
Chain of Epidermal growth factor receptor (Homo sapiens, UniProt P00533) (P00533 whole entry): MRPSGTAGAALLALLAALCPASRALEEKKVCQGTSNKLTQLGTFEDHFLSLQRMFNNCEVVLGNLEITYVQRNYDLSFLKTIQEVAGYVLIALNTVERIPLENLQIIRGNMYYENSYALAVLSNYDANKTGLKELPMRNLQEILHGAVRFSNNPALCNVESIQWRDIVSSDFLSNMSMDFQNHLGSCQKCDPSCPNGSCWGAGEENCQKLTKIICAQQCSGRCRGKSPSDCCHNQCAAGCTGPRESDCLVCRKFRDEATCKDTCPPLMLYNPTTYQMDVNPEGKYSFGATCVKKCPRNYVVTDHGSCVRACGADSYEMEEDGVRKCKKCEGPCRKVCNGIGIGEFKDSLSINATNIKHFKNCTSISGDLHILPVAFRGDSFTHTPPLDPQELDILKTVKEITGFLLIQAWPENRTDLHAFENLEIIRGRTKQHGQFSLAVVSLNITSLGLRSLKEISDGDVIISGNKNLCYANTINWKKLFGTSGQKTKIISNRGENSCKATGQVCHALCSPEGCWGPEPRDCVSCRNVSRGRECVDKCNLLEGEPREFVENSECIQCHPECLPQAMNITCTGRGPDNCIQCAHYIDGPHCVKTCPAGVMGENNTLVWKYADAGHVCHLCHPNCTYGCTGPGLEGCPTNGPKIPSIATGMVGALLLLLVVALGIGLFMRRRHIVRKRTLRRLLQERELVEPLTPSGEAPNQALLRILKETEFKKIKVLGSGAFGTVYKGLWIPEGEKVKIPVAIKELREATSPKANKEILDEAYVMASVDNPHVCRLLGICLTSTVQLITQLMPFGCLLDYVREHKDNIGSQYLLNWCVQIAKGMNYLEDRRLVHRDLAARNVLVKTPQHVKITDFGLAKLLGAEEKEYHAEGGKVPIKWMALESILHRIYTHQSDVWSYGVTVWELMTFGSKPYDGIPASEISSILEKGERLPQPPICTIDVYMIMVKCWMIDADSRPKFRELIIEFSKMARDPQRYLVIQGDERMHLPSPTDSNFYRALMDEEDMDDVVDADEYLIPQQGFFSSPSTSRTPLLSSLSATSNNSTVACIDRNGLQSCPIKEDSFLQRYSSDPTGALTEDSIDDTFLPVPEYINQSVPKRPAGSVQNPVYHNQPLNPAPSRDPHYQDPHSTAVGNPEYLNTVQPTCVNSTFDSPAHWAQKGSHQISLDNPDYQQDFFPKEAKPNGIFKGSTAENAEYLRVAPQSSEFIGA

[4] = molecular target: Epidermal growth factor receptor (Homo sapiens, UniProt P00533, T790M); experiment: Inhibition of wild type EGFR T790M mutant (unknown origin) using FAM-labeled peptide substrate after 10 mins by mobility shift assay
Chain of Epidermal growth factor receptor (Homo sapiens, UniProt P00533, T790M) (P00533 25-1210 T790M limits assumed): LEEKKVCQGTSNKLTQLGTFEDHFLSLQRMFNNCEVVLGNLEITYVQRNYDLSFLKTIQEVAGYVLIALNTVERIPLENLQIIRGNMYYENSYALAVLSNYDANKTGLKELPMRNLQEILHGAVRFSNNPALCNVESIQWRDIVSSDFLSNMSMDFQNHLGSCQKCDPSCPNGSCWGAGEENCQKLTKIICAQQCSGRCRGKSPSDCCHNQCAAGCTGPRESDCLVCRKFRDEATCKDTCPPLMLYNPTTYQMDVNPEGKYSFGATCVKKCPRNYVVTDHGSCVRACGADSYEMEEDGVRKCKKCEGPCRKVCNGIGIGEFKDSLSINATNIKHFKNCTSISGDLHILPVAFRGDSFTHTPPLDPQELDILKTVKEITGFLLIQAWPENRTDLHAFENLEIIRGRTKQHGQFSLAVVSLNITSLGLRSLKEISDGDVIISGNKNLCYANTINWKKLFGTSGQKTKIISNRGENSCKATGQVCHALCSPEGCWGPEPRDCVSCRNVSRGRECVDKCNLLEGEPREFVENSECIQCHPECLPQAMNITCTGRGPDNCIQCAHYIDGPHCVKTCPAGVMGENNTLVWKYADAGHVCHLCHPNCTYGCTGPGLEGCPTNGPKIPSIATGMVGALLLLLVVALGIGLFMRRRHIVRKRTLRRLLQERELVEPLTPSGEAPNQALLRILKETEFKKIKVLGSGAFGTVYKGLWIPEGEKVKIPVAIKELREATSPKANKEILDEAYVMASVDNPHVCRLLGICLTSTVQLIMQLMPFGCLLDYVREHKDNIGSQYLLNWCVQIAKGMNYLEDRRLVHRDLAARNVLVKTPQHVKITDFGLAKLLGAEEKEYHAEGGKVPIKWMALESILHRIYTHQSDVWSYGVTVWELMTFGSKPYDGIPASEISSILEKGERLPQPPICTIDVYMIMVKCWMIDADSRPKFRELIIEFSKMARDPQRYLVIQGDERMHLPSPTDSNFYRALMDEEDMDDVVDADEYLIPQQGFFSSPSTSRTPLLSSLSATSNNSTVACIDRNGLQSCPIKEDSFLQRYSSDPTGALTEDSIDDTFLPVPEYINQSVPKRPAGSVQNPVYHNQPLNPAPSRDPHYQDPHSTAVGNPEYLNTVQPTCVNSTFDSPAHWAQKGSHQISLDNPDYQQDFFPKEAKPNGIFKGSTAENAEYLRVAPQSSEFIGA

A549 [5] = experiment: Induction of apoptosis in human A549 cells assessed as live cells at 0.5 uM after 48 hrs by Annexin V-FITC/propidium iodide staining based flow cytometry (reference value: 91.81%); type: functional
A549 [6] = experiment: Induction of apoptosis in human A549 cells assessed as late apoptotic cells at 0.5 uM after 48 hrs by Annexin V-FITC/propidium iodide staining based flow cytometry (reference value: 2.07%); type: functional
A549 [7] = experiment: Induction of apoptosis in human A549 cells assessed as early apoptotic cells at 0.5 uM after 48 hrs by Annexin V-FITC/propidium iodide staining based flow cytometry (reference value: 5.61%); type: functional
A549 [8] = experiment: Induction of apoptosis in human A549 cells assessed as necrotic cells at 0.5 uM after 48 hrs by Annexin V-FITC/propidium iodide staining based flow cytometry (reference value: 0.51%); type: functional

| IC50 (PC-3) [µM] | IC50 (MCF7) [µM] | IC50 (A549 [1]) [µM] | solubility [2] | IC50 [3] [µM] | IC50 [4] [µM] | SMILES | Activity (A549 [5]) [%] | Activity (A549 [6]) [%] | Activity (A549 [7]) [%] | Activity (A549 [8]) [%] |
| --- | --- | --- | --- | --- | --- | --- | --- | --- | --- | --- |
| 8.29 | 8.45 | 9.25 | – | – | – | COc1cc2ncnc(N3CCc4ccccc43)c2cc1NC(=O)/C=C/CN1CCOCC1 | – | – | – | – |
| 5.89 | 4.03 | 2.47 | Insoluble | 0.017 | 0.186 | CC/C=C/C(=O)Nc1cc2c(N3CCc4ccccc43)ncnc2cc1OC | – | – | – | – |
| 7.84 | 6.39 | 6.27 | Insoluble | – | – | COc1cc2ncnc(N3CCc4ccccc43)c2cc1NC(=O)C=C(C)C | – | – | – | – |
| 6.13 | 6.87 | 5.41 | Insoluble | – | – | COc1cc2ncnc(N3CCCc4ccccc43)c2cc1NC(=O)C=C(C)C | – | – | – | – |
| 9.23 | 4.55 | 9.11 | Insoluble | – | – | CCC/C=C/C(=O)Nc1cc2c(N3CCc4ccccc43)ncnc2cc1O[C@@H]1CCOC1 | – | – | – | – |
| 6.53 | 6.78 | 6.41 | Insoluble | – | – | COc1cc2ncnc(N3CCc4ccccc43)c2cc1NC(=O)/C=C/C(C)C | – | – | – | – |
| 5.94 | 11.7 | 5.58 | Insoluble | – | – | C=CC(=O)Nc1cc2c(N3CCc4ccccc43)ncnc2cc1OC | – | – | – | – |
| 7.52 | 12.7 | 8.19 | Insoluble | – | – | C/C=C/C(=O)Nc1cc2c(N3CCCc4ccccc43)ncnc2cc1OC | – | – | – | – |
| 6.89 | 5.31 | 6.41 | – | – | – | CCN(CC)C/C=C/C(=O)Nc1cc2c(N3CCCc4ccccc43)ncnc2cc1OC | – | – | – | – |
| 2.19 | 3.37 | 2.04 | – | – | – | COc1cc2ncnc(N3CCc4ccccc43)c2cc1NC(=O)/C=C/CN(C)C | – | – | – | – |
| 8.12 | 4.03 | 8.29 | Insoluble | – | – | C/C=C/C(=O)Nc1cc2c(N3CCc4ccccc43)ncnc2cc1OC | – | – | – | – |
| 2.65 | 2.62 | 1.98 | – | 0.004 | 0.021 | COc1cc2ncnc(N3CCc4ccccc43)c2cc1NC(=O)/C=C/CN1CCC(CO)CC1 | – | – | – | – |
| 9.59 | 8.84 | 10.9 | Insoluble | – | – | CC/C=C/C(=O)Nc1cc2c(N3CCc4ccccc43)ncnc2cc1O[C@@H]1CCOC1 | – | – | – | – |
| 8.43 | 4.29 | 3.45 | Insoluble | – | – | COc1cc2ncnc(N3CCCc4ccccc43)c2cc1NC(=O)/C=C/C(C)C | – | – | – | – |
| 9.18 | 6.43 | 5.36 | – | – | – | COc1cc2ncnc(N3CCc4ccccc43)c2cc1NC(=O)/C=C/CN1CCN(C)CC1 | – | – | – | – |
| 1.75 | 1.77 | 1.65 | – | 0.072 | 0.107 | COc1cc2ncnc(N3CCCc4ccccc43)c2cc1NC(=O)/C=C/CN(C)C | – | – | – | – |
| 4.83 | 11.1 | 7.32 | Insoluble | – | – | C=C(C)C(=O)Nc1cc2c(N3CCc4ccccc43)ncnc2cc1OC | – | – | – | – |
| 4.24 | 3.16 | 2.92 | Insoluble | – | – | CCC/C=C/C(=O)Nc1cc2c(N3CCc4ccccc43)ncnc2cc1OC | – | – | – | – |
| 4.18 | 1.68 | 2.54 | – | 0.0454 | 0.115 | COc1cc2ncnc(N3CCc4ccccc43)c2cc1NC(=O)/C=C/CN1CCCCC1 | – | – | – | – |
| 6.31 | 2.87 | 5.03 | Insoluble | – | – | CC/C=C/C(=O)Nc1cc2c(N3CCCc4ccccc43)ncnc2cc1OC | – | – | – | – |
| 11.8 | 4.23 | 7.32 | Insoluble | – | – | CCC/C=C/C(=O)Nc1cc2c(N3CCCc4ccccc43)ncnc2cc1O[C@@H]1CCOC1 | – | – | – | – |
| 3.69 | 1.99 | 1.69 | – | – | – | CCN(CC)C/C=C/C(=O)Nc1cc2c(N3CCc4ccccc43)ncnc2cc1OC | – | – | – | – |
| 2.62 | 1.51 | 1.21 | – | 0.003 | 0.034 | COc1cc2ncnc(N3CCc4ccccc43)c2cc1NC(=O)/C=C/CN1CCCC1 | – | – | – | – |
| 2.24 | 1.21 | 1.8 | Insoluble | 0.033 | 0.162 | CCC/C=C/C(=O)Nc1cc2c(N3CCCc4ccccc43)ncnc2cc1OC | – | – | – | – |

The remaining lines, values behind:

| SMILES | IC50 (PC-3) [µM] | IC50 (MCF7) [µM] | IC50 (A549 [1]) [µM] | solubility [2] | IC50 [3] [µM] | IC50 [4] [µM] | Activity (A549 [5]) [%] | Activity (A549 [6]) [%] | Activity (A549 [7]) [%] | Activity (A549 [8]) [%] |
| --- | --- | --- | --- | --- | --- | --- | --- | --- | --- | --- |
| CCN(CC)C/C=C/C(=O)Nc1cc2c(N3CCc4ccccc43)ncnc2cc1O[C@@H]1CCOC1 | 5.78 | 4.98 | 5.22 | – | – | – | – | – | – | – |
| COc1cc2ncnc(N3CCCc4ccccc43)c2cc1NC(=O)/C=C/CN1CCCCC1 | 5.78 | 3.93 | 2.88 | – | – | – | – | – | – | – |
| CC(C)/C=C/C(=O)Nc1cc2c(N3CCCc4ccccc43)ncnc2cc1O[C@@H]1CCOC1 | 8.51 | 4.68 | 6.82 | Insoluble | – | – | – | – | – | – |
| C/C=C/C(=O)Nc1cc2c(N3CCc4ccccc43)ncnc2cc1O[C@@H]1CCOC1 | 5.22 | 4.9 | 2.61 | Insoluble | 0.029 | 0.192 | – | – | – | – |
| CN(C)C/C=C/C(=O)Nc1cc2c(Nc3ccc(F)c(Cl)c3)ncnc2cc1O[C@@H]1CCOC1 | 2.51 | – | – | – | – | – | 81.34 | 4.27 | 13.53 | 0.86 |
| O=C(/C=C/CN1CCCCC1)Nc1cc2c(N3CCc4ccccc43)ncnc2cc1O[C@@H]1CCOC1 | 4.51 | 1.89 | 4.66 | – | – | – | – | – | – | – |
| O=C(/C=C/CN1CCC(CO)CC1)Nc1cc2c(N3CCCc4ccccc43)ncnc2cc1O[C@@H]1CCOC1 | 5.46 | 4.96 | 5.3 | – | – | – | – | – | – | – |
| CC(C)/C=C/C(=O)Nc1cc2c(N3CCc4ccccc43)ncnc2cc1O[C@@H]1CCOC1 | 11.2 | 9.88 | 8.52 | Insoluble | – | – | – | – | – | – |
| CC(C)=CC(=O)Nc1cc2c(N3CCCc4ccccc43)ncnc2cc1O[C@@H]1CCOC1 | 9.02 | 11.1 | 7.91 | Insoluble | – | – | – | – | – | – |
| C=CC(=O)Nc1cc2c(N3CCc4ccccc43)ncnc2cc1O[C@@H]1CCOC1 | 2.71 | 5.95 | 9.32 | Insoluble | – | – | – | – | – | – |
| CC/C=C/C(=O)Nc1cc2c(N3CCCc4ccccc43)ncnc2cc1O[C@@H]1CCOC1 | 14.3 | 14.4 | 14.1 | Insoluble | – | – | – | – | – | – |
| CN1CCN(C/C=C/C(=O)Nc2cc3c(N4CCc5ccccc54)ncnc3cc2O[C@@H]2CCOC2)CC1 | 4.21 | 5.35 | 6.09 | – | – | – | – | – | – | – |
| COc1cc2ncnc(N3CCCc4ccccc43)c2cc1NC(=O)/C=C/CN1CCCC1 | 1.74 | 3.19 | 2.23 | – | – | – | – | – | – | – |
| COc1cc2ncnc(N3CCCc4ccccc43)c2cc1NC(=O)/C=C/CN1CCN(C)CC1 | 6.26 | 8.56 | 7.83 | – | – | – | – | – | – | – |
| COc1cc2ncnc(N3CCCc4ccccc43)c2cc1NC(=O)/C=C/CN1CCC(CO)CC1 | 7.15 | 5.74 | 6.97 | – | – | – | – | – | – | – |
| O=C(/C=C/CN1CCCC1)Nc1cc2c(N3CCCc4ccccc43)ncnc2cc1O[C@@H]1CCOC1 | 5.78 | 4.25 | 6.51 | – | – | – | – | – | – | – |
| O=C(/C=C/CN1CCC(CO)CC1)Nc1cc2c(N3CCc4ccccc43)ncnc2cc1O[C@@H]1CCOC1 | 3.31 | 4.69 | 3.67 | – | – | – | – | – | – | – |
| CCN(CC)C/C=C/C(=O)Nc1cc2c(N3CCCc4ccccc43)ncnc2cc1O[C@@H]1CCOC1 | 4.27 | 3.87 | 5.65 | – | – | – | – | – | – | – |
| CN1CCN(C/C=C/C(=O)Nc2cc3c(N4CCCc5ccccc54)ncnc3cc2O[C@@H]2CCOC2)CC1 | 9.45 | 7.18 | 5.87 | – | – | – | – | – | – | – |
| C/C=C/C(=O)Nc1cc2c(N3CCCc4ccccc43)ncnc2cc1O[C@@H]1CCOC1 | 9.35 | 5.93 | 10.8 | Insoluble | – | – | – | – | – | – |
| CN(C)C/C=C/C(=O)Nc1cc2c(N3CCCc4ccccc43)ncnc2cc1O[C@@H]1CCOC1 | 4.17 | 2.85 | 2.32 | – | – | – | – | – | – | – |
| C=C(C)C(=O)Nc1cc2c(N3CCc4ccccc43)ncnc2cc1O[C@@H]1CCOC1 | 4.91 | 14.7 | 16.6 | Insoluble | – | – | – | – | – | – |
| O=C(/C=C/CN1CCCCC1)Nc1cc2c(N3CCCc4ccccc43)ncnc2cc1O[C@@H]1CCOC1 | 3.63 | 4.45 | 3.67 | – | – | – | – | – | – | – |
| O=C(/C=C/CN1CCCC1)Nc1cc2c(N3CCc4ccccc43)ncnc2cc1O[C@@H]1CCOC1 | 1.51 | 2.31 | 2.23 | – | – | – | – | – | – | – |
| CC(C)=CC(=O)Nc1cc2c(N3CCc4ccccc43)ncnc2cc1O[C@@H]1CCOC1 | 4.62 | 15.7 | 3.67 | Insoluble | – | – | – | – | – | – |
